According to article PMC10613959 (Toxicological Sciences, 2023):
Read-outs that look alike come from different tables or passages of the source.

Tests used:
[1] = ref Shand, 1976; cited from earlier work
[2] = Blood partitioning assay for Rbp; type: in vitro ADME; details: both, human
How it was run: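 Fresh pooled mixed-gender human whole blood (lithium heparin) and reference plasma centrifuged from the same blood were each incubated with 5 µM test compound at 37°C, n = 3. Reactions were stopped at 0 and 60 min. Rbp was derived by LC-MS/MS from test compound concentration in control plasma versus whole-blood supernatant. Chlorthalidone 5 µM served as positive control.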

[3] = Skin absorption parameters; set-up: species or system human; details: Fitted
How it was run: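 A skin model in GastroPlus TCAT started from in silico predicted values for the vehicle, stratum corneum, epidermis and dermis. Its diffusivities and partition coefficients were fitted to skin penetration data: receptor-fluid time course where available, plus skin wash and layer distribution. Parameters were adjusted to minimise model–data difference and then used in the human dermal model. Vehicle/water partitioning is formulation-specific.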

[4] = Scaling of in vitro CLint to in vivo CLint and CLliver; set-up: species or system human; details: scaled from the mean in vitro CLint
How it was run: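 Mean in vitro hepatocyte CLint was scaled to in vivo CLint (l/h) using a scaling factor: million cells per gram of liver × grams of liver weight. In vivo CLint was then converted to hepatic clearance with two variations of the well-stirred liver model.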

Cross filtration = type: in vitro ADME; details: both, human, pooled human plasma
How it was run: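 Modified cross-ultrafiltration: 10 µM test compound in pooled mixed-gender human plasma, 60 min at 37°C, n = 3, then ultrafiltered beside blank plasma. Each retentate was mixed into the partner filtrate and the regenerated samples analysed by LC-MS/MS. Warfarin 10 µM was positive control. Stability was checked at 60 min against non-incubated control. Recovery-corrected mean PPB from filtrate; Fup = 100 − PPB.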

[5] = Metabolic stability in primary human hepatocytes in suspension; type: in vitro ADME; details: human, cryopreserved human hepatocytes in suspension (5 donor pool)
How it was run: (§1)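 Cryopreserved human hepatocytes (5-donor pool, 0.8 × 10^6 cells/ml) in Williams E medium (25 mM HEPES, 2 mM L-glutamine) were incubated with test compound at 0.1, 1 and 10 µM, 37°C, n = 3. Sampled at 0, 15, 60, 90, 180 and 240 min; solvent ≤0.5% DMSO or 1% ACN. Heat-inactivated hepatocytes were the negative control. Parent loss was measured by LC-MS. CLint = −k·V (k, slope of log concentration vs time; V, incubation volume/cell number).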

human hepatocytes = test: as above; type: in vitro ADME; details: human suspension hepatocytes; compared with Naloxone
How it was run: as §1

[6] = human plasma, dermal, ref Schauer et al., 2006, cited from earlier work
[7] = PBK population simulation of plasma concentrations; set-up: species or system human
How it was run: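 GastroPlus population simulations reproduced the clinical designs. Lotion or non-aerosol spray, 2 mg/cm2 over 75% body surface, once at 0 h on day 1 and 4 times daily at 2-h intervals on days 2–4 (mixed multiple-dose profile). Alternatively, a 4% formulation over 90% body surface, about 22 mg/kg bw, in 3 male and 3 female subjects. Simulated-mean/observed-mean ratios for Cmax and AUC0−t; 10th–90th percentiles generated.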

[8] = pig skin, 24 h, skin surface washed at 8 h; mean; ref Sasson et al. (2009); cited from earlier work

CC(C)NCC(O)COc1cccc2ccccc12 (stereo not drawn) [propranolol]
bound to plasma [1]: 90%–95

Cc1ccc(/C=C2/C(=O)C3(C)CCC2C3(C)C)cc1 (stereo not drawn) [4-MBC, 4-methylbenzylidene camphor]
blood plasma ratio at 60 min, 5 µM [2]: 0.88
Dermis diffusivity [3]: 3.0E−08 cm^2/s
Dermis/water partition coefficient [3]: 2.0E+00
Epidermis/water partition coefficient [3]: 1.0E+02
Stratum corneum diffusivity [3]: 6.1E−11 cm^2/s
Stratum corneum/water partition coefficient [3]: 1.0E+03
Vehicle diffusivity [3]: 7.8E−06 cm^2/s
Vehicle/water partition coefficient ([3]; vehicle/formulation specific): 4.0E+04
In vivo CLint scaled [4]: 216 l/h/kg liver
fraction unbound at 60 min, 10 µM (Cross filtration): 0.0004
hepatocyte CLint [5]: 30 µL/min/1e6 cells
hepatocyte CLint at 0.1 µM [5]: 34 µL/min/1e6 cells
hepatocyte CLint at 1 µM [5]: 32.2 µL/min/1e6 cells
hepatocyte CLint at 10 µM [5]: 23.8 µL/min/1e6 cells
depletion in suspension hepatocytes (human hepatocytes): medium to fast depletion
Observed AUC0 − t, Geometric mean ([6]; Female): 485.6 ng·h/mL
Observed Cmax, Range ([6]; Female): 19.8 to 31.2 ng/mL
Observed AUC0 − t, Geometric mean ([6]; Male): 987.9 ng·h/mL
Observed Cmax, Range ([6]; Male): 19.8 to 83.9 ng/mL
AUC0 − t Fold Difference (Simulated Mean/Observed Mean) ([7]; Female): 0.8
Cmax Fold Difference (Simulated Mean/Observed Mean) ([7]; Female): 0.9
AUC0 − t Fold Difference (Simulated Mean/Observed Mean) ([7]; Male): 0.6
Cmax Fold Difference (Simulated Mean/Observed Mean) ([7]; Male): 0.6
Dermal delivery (Epidermis + dermis + receptor fluid), 4-MBC [8]: 3.17%
Epidermis + Dermis, distribution of 4-MBC [8]: 2.9%
Receptor fluid, distribution of 4-MBC [8]: 0.25%
Skin excess, distribution of 4-MBC [8]: 4.5%
Total recovery, 4-MBC [8]: 87.8%
Total strips (1–40), distribution of 4-MBC [8]: 80.1%
